Assay outcomes (PubChem BioAssay)
Only some compounds are listed: those with a hit (about 2.7% of all), similar ones and a draw of the others.
MC4R ag barr – agonists of human melanocortin 4 receptor (MC4R) beta-arrestin. AID 540308. P32245. U2OS MC4R beta-arrestin complementation, luminescence; percent of melanotan II response, DMSO zero. activation, % at 8.9 µM. 0.98% of 360,000 active;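 active = activation above a per-plate cutoff, the mean activation of sample wells on that plate plus 3 SD, cut at about 8% in these data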
Target sequence (P32245 whole entry, looked up): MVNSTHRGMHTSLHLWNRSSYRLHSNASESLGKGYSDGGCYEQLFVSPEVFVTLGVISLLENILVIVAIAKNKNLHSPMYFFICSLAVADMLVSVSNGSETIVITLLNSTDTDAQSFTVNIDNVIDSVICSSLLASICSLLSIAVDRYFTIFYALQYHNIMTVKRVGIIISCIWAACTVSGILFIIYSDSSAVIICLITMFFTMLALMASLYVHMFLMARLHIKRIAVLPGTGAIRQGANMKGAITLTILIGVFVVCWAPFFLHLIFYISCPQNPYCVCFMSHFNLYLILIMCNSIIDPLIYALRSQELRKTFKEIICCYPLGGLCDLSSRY
HTR2A ag – mouse HTR2A agonism via beta-arrestin recruitment. CHO-K1 mHTR2A beta-arrestin complementation, luminescence; percent of 30 µM serotonin response. activation, % at 7.6 µM. 0.66% of 360,000 active. P35363;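 active = activation above a run cutoff, the mean activation of all tested compounds plus 3 SD, cut at about 14% in these data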;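 also: 0% = plate median of compound wells and 100% = 30 µM serotonin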
NTR1 agonist – NTR1 (human) agonism | AID 493036 | P30989 | activation, % at 20 µM | 0.17% of 330,000 active | NTR1-U2OS beta-arrestin-GFP spot imaging, agonist mode;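 active = activation at or above 40% of the spot to cytoplasm intensity ratio, with at least 20 cells analyzed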;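 also: 0% = DMSO without peptide and 100% = 100 nM NTR1 peptide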
Lipid droplet – modulators of hepatic lipid droplet formation. 0.4% of 240,000 active. inhibition, % at 6.5 µM. AML12 mouse hepatocytes, oleate lipid droplets, BODIPY imaging. AID 1656;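 active = lipid droplet intensity inhibited by at least 50%, with more than 500 cells counted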
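material = mouse AML12 hepatocyte cell line, fixed after treatment | also added = 100 µM oleic acid challenge | doses = compound at 6.5 µM only | schedule = overnight exposure | technique = Image-based BODIPY and DAPI two-channel analysis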
MC4R antagonist – human MC4R antagonism in cAMP assay. 0.48% of 360,000 active. MC4R-expressing cells, MTII-stimulated cAMP, LANCE TR-FRET. inhibition, % at 6.5 µM. P32245;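 active = inhibition above its plate's cutoff, the mean of tested wells on that plate plus 3 SD, cut at about 29% in these data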;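 also: 0% = Melanotan II alone and 100% = Melanotan II plus saturating MCL0020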
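system = U2OS cells with stable human MC4R expression | also added = Melanotan II challenge after compound preincubation | dosing = one concentration, 6.5 µM nominal | incubation = compound 30 min, challenge 1 h, detection 1 h | measured by = TR-FRET with Eu-cAMP and labeled anti-cAMP, 671 nm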
PREPL inh – inhibits the human prolyl oligopeptidase-like enzyme | Q4J6C6 | recombinant PREPL, fluorescence polarization activity-based probe | inhibition, % at 5.96 µM | 0.68% of 320,000 active | AID 2751; in the data active = inhibition above about 43%;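 also: 0% = enzyme with DMSO and 100% = wells lacking enzyme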
NTR1 ag confirm – confirmation of agonists of human NTR1 | NTR1-U2OS beta-arrestin-GFP translocation imaging | activation, % at 20 µM | shares compounds with NTR1 agonist | 38% of 480 active;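 active = mean activation at 20 µM of at least 40%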;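 also: 0% = DMSO without peptide and 100% = 100 nM NTR1 peptide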
U2OS cAMP counter – nonselective cAMP signaling inhibitor, MC4R antagonist counter-screen; shares compounds with MC4R antagonist; parental U2OS, forskolin cAMP, LANCE TR-FRET; inhibition, % at 6.5 µM; 26% of 1,600 active;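 active = mean inhibition over triplicates above the low-control well mean plus 3 SD, set per campaign, cut at about 13% in these data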;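 also: signal is single emission at 671 nm which falls as cellular cAMP rises; 0% = forskolin-stimulated wells and 100% = buffer without forskolin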
MC4R antag conf – human MC4R cAMP antagonism confirmation. MC4R-expressing cells, MTII-stimulated cAMP, TR-FRET. AID 602195. inhibition, % at 6.5 µM. 27% of 1,600 active. shares compounds with MC4R antagonist; in the data active = inhibition above about 29%;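 also: 0% = agonist stimulated wells alone and 100% = agonist stimulated wells plus saturating reference antagonist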
Numbers without * were called inactive; x = no result shown.

SMILES	MC4R ag barr	HTR2A ag	NTR1 agonist	Lipid droplet	MC4R antagonist	PREPL inh	NTR1 ag confirm	others
C[C@@H](NC(=O)c1nc[nH]c1C(=O)N[C@@H](Cc1ccccc1)C(=O)OCc1ccccc1)c1ccccc1	8	0	36	5	-1	-4	x
CC(C)(C(=O)Nc1nccs1)c1ccccc1	-3	-4	0	2	5	3	x
CCOc1c(OC(C)=O)ccc(/C=C/c2ccc3cccc(OC)c3n2)c1[N+](=O)[O-]	5	1	42*	-5	10	8	22
Cc1cc(C)cc(C(=O)NCC(=O)N2CCC(C(N)=O)CC2)c1	0	1	0	x	3	19	x
CCc1ccc2nc(N(CCN(C)C)C(=O)/C=C/c3cccs3)sc2c1	0	-10	4	5	7	13	x
Cc1ccc(C)n1-c1ccc(-c2nnc3n2CCCCC3)s1	0	6	0	x	39*	31	x	U2OS cAMP counter=17*;MC4R antag conf=33*
CC1=C(C(=O)N(C)C)CC(CC(=O)NC2CCCC2)C(=O)N1CCCN1CCCC1=O (configuration not stated)	1	3	x	x	1	x	x
O=C(COc1ccccc1)NCC(=O)N/N=C/c1ccc(O)cc1O	0	-2	42*	11	7	6	40
CC(=O)OCCCNc1cc(Sc2ccc(C)cc2)c2nonc2c1[N+](=O)[O-]	-3	0	67*	-15	-11	13	86*
COc1ccc2sc(-c3ccc(S(C)(=O)=O)cc3)c(C#CCO)c2c1	1	3	57*	x	11	22	57*
Cc1[nH]c2ccccc2c1/C=N/Nc1nc(Nc2ccccc2)nc(N2CCOCC2)n1	2	-5	22	x	15	22	x
CN(C)S(=O)(=O)c1ccc(NC(=O)c2c(F)cccc2Cl)cc1	-1	0	49*	x	0	2	-5
O=C(Cc1ccccc1)Nc1ccc(-c2nnc(-c3ccco3)o2)cc1	3	3	-1	6	-5	-5	x
Cc1cccc(NC(=O)CC2C(=O)NCCN2C(=O)Nc2ccc(Cl)cc2)c1 (configuration not stated)	-2	-5	0	-4	6	x	x
CCOC(=O)N1C2C=C(C)[C@@H]2[C@@H]2CC(=O)N21 (some centres not stated)	0	1	0	0	-1	-6	x
C/C(=N\NC(=O)c1ccc(C)cc1C)c1ccc2c(c1)Nc1ccccc1S2	1	-7	43*	-1	13	37	33
COCCCN1CN(S(=O)(=O)c2cccs2)c2nc3ccccc3nc21	-1	1	2	-3	19	-11	x
CC1=NOC(=O)/C1=C\c1ccc(-c2ccc(Cl)cc2Cl)o1	-1	-1	80*	x	0	x	39
O=C(OCc1ccc(COC(=O)c2ccc(O)cc2)cc1)c1ccc(O)cc1	4	-3	46*	0	10	-14	-1
N=C1/C(=C/c2cccn2-c2ccc([N+](=O)[O-])cc2)C(=O)N=C2SC=CN12	-2	2	3	-11	-18	2	x
Nc1c(-c2ccc3c(c2)OCCO3)oc2ccccc2c1=O	1	3	0	-1	1	7	x
CC(C)(C)OC(=O)[C@H](Cc1ccccc1)NC(=O)c1nc[nH]c1C(=O)NC1CCN(C(=O)OC(C)(C)C)CC1	5	14	45*	-7	37*	12	28	U2OS cAMP counter=7;MC4R antag conf=5
COc1ccccc1-n1cnnc1SC(C)C(=O)Nc1cccc([N+](=O)[O-])c1 (configuration not stated)	-2	0	0	-14	14	6	x
COc1ccc(CN2CCN(S(=O)(=O)c3ccc(NC(C)=O)cc3)CC2)cc1	-2	-3	-1	-1	-2	1	x
C=CCN(C(=O)c1csnn1)C(C(=O)NC1CCCC1)c1c(F)cccc1Cl (configuration not stated)	1	4	1	-12	2	12	x
SMILES	MC4R ag barr	HTR2A ag	NTR1 agonist	Lipid droplet	MC4R antagonist	PREPL inh	NTR1 ag confirm	others
CCOc1cc(/C=C2/C(=O)ON=C2C)ccc1OCc1ccc(F)cc1	0	-3	57*	x	21	19	64*
O=C(c1ccc(S(=O)(=O)NCc2ccco2)cc1)N1CCN(c2ccc(F)cc2)CC1	-1	2	1	x	-4	6	x
O=C(Oc1ccc(Br)cc1C(=O)/C=C/c1ccccc1F)c1ccco1	-1	4	55*	x	-3	-6	40*
O=c1oc(-c2ccccc2)nc2sc3c(c12)CCC3	-1	-4	2	-7	1	40	x
O=C(Cc1cccc2ccccc12)N1CCN(c2ncccn2)CC1	-1	-3	0	13	30*	7	x	U2OS cAMP counter=2;MC4R antag conf=-2
CCCCNc1c(-c2ccc(OC)c(Sc3ccc(OC)cc3)c2)nc2ccccn12	5	14	56*	x	46*	37	71*	U2OS cAMP counter=7;MC4R antag conf=28
C(=C\c1nc(N2CCCCCC2)c2ccccc2n1)/c1ccccc1	-3	0	42*	-6	2	0	17
O=C(Cc1coc2ccc3ccccc3c12)N1CCN(c2ncccn2)CC1	-1	-5	0	x	2	5	x
CCOc1ccc(Br)cc1S(=O)(=O)Nc1ccccc1N1CCOCC1	1	-3	49*	x	2	6	54*
Cc1ccccc1-n1c(=O)[nH]c(=O)c2c(N)c(C(=O)c3ccc(Cl)cc3)sc21	-2	0	40*	15	-9	15	10
CN(c1ccccc1)c1nc(N)c([N+](=O)[O-])c(Nc2cccc(F)c2)n1	0	-1	44*	12	12	1	37
COc1ccc(/C=N/Nc2nc(Nc3ccccc3)nc(N3CCCC3)n2)cc1[N+](=O)[O-]	3	-8	2	-4	32*	-5	x	U2OS cAMP counter=2;MC4R antag conf=1
O=C(Nc1ccc(-c2noc(-c3cccs3)n2)cc1)c1cccnc1	5	4	47*	-4	9	-15	9
C=CCNc1nc2cc(-c3ccccc3OC)sc2c(=O)n1C	-2	-1	x	x	6	x	x
CCOc1ccc(C(=O)Nc2nnc(NC(=S)Nc3ccccc3)s2)cc1	-1	-4	61*	49	5	16	46*
